In the M2OR odorant receptor database:

Key:
Conditions in all cases: stereoisomer not certain
[1] = target: T1, UniProt Q7TR71
T1 sequence (whole entry): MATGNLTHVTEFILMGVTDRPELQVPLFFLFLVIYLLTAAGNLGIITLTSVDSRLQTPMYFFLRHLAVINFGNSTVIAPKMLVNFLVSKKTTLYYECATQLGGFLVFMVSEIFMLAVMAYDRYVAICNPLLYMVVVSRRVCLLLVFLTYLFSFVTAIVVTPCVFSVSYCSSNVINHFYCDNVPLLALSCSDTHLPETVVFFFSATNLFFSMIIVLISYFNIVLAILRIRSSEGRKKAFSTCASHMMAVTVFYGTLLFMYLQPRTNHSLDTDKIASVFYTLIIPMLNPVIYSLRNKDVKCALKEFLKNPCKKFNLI
How it was run: (§1)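 Each entry records the cell line, G-protein, co-transfected protein and tags used. Methods varied with the source, often transient luciferase assays in mammalian cell lines. A receptor–molecule pair is called responsive (active) if the original authors judged its signal statistically different from baseline and non-responsive (inactive) otherwise.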

[2] = target: T2, UniProt Q7TR79
T2 sequence (whole entry): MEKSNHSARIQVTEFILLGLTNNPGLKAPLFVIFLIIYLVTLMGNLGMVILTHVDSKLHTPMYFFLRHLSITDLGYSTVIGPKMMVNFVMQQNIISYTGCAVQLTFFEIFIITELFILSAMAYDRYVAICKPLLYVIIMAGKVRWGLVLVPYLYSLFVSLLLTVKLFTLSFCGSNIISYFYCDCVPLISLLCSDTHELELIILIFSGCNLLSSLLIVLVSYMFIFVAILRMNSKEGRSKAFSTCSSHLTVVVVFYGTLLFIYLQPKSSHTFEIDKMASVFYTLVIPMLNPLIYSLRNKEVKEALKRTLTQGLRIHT
How it was run: as §1

[3] = target: T3, UniProt Q7TRA3
T3 sequence (whole entry): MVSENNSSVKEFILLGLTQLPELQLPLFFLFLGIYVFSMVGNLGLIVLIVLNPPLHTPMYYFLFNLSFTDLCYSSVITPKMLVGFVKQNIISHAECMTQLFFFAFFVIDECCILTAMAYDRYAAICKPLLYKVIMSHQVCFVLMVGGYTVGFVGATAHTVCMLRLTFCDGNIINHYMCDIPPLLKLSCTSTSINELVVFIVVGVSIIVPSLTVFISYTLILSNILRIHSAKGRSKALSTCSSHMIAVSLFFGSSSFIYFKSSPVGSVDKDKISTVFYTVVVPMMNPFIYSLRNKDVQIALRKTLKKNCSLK
How it was run: as §1

[4] = target: T4, UniProt Q7TRE4
T4 sequence (whole entry): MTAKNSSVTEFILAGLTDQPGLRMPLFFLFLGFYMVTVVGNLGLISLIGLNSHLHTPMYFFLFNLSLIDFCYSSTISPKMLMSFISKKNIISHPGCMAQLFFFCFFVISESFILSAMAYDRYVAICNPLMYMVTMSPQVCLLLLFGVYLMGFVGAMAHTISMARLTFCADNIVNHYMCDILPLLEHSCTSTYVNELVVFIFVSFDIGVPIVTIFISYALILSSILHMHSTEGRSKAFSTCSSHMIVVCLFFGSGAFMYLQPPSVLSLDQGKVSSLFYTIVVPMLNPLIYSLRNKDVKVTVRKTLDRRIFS
How it was run: as §1

[5] = target: T5, UniProt Q7TRW1
T5 sequence (whole entry): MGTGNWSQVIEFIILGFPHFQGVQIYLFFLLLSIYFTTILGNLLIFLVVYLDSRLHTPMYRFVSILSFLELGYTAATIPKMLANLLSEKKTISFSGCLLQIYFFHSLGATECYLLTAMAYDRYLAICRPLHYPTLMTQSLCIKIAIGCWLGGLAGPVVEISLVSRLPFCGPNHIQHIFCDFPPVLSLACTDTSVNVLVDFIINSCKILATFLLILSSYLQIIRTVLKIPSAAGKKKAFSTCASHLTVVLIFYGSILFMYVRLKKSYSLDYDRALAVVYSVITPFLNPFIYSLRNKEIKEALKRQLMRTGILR
How it was run: as §1

[6] = target: T6, UniProt Q7TRX0
T6 sequence (whole entry): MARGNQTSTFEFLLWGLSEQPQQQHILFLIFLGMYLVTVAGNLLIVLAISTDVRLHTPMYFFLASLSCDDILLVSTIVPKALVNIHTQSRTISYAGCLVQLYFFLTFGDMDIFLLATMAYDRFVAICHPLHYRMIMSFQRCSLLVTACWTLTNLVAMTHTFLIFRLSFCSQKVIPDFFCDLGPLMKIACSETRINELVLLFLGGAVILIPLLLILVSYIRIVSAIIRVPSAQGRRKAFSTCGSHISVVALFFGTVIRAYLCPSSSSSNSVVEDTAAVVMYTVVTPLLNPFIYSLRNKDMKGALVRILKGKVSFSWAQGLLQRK
How it was run: as §1

[7] = target: UniProt Q7TRX1
UniProt Q7TRX1, sequence (Q7TRX1 as listed by the source): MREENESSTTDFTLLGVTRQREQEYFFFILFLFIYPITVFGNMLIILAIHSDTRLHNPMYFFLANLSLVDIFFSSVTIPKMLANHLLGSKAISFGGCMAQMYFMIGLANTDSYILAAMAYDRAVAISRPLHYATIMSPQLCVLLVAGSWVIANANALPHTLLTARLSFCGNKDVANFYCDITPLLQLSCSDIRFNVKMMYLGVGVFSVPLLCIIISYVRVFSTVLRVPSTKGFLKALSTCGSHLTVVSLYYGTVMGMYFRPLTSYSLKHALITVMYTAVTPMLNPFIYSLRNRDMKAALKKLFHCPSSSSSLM
How it was run: as §1

[8] = target: T7, UniProt Q8VEU7
T7 sequence (whole entry): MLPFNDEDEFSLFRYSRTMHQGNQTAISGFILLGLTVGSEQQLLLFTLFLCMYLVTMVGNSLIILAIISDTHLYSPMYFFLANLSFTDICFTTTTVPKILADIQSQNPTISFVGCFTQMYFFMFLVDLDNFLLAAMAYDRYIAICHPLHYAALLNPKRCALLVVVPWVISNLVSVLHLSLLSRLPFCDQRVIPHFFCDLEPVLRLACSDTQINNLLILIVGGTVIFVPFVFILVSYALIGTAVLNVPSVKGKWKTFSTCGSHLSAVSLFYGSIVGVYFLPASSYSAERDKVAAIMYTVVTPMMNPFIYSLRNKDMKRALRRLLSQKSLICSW
How it was run: as §1

[9] = target: T8, UniProt Q8VF05
T8 sequence (whole entry): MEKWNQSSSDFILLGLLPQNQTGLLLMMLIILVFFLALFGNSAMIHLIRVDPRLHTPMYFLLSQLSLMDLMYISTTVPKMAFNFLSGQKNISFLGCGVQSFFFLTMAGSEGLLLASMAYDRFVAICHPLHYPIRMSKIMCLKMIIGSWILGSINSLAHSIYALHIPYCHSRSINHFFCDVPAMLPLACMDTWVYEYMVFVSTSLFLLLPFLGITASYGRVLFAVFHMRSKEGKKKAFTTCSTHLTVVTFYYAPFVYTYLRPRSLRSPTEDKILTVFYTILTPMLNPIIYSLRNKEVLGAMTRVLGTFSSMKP
How it was run: as §1

[10] = target: T9, UniProt Q7TRN9
T9 sequence (whole entry): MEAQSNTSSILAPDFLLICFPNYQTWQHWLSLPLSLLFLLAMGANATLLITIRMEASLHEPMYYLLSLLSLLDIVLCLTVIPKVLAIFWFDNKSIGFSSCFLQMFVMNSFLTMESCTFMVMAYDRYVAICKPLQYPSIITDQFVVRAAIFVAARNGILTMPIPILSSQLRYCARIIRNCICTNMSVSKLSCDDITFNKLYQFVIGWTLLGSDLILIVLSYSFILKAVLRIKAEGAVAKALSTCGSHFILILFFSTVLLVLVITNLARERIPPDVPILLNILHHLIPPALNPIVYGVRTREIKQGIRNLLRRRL
How it was run: as §1

[11] = target: T10, UniProt Q7TRR8
T10 sequence (whole entry): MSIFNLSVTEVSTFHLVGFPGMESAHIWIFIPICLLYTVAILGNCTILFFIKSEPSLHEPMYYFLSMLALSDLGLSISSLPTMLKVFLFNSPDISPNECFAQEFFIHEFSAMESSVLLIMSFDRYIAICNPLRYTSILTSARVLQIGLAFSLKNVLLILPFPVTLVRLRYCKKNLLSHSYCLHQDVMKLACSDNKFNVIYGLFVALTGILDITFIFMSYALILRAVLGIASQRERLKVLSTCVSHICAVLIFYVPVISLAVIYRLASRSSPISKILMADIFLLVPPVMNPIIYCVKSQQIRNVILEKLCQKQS
How it was run: as §1

[12] = target: T11, UniProt Q7TRM0
T11 sequence (whole entry): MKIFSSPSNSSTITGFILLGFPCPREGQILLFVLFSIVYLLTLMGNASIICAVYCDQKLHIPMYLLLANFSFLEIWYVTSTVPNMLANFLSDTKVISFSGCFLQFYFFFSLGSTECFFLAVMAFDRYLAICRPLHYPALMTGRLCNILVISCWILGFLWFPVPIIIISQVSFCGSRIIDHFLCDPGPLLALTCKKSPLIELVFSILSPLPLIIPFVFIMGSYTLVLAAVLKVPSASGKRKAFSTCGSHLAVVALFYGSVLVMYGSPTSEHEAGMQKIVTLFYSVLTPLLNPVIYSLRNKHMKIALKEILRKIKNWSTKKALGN
How it was run: as §1

Measured: odorant receptor agonist call

CC(C)=CCCC(C)CCO (configuration not stated)
active: [7]
not listed: [10] | [11] | [12]
inactive: all other assays above

CCCCCCCO
active: [9]
not listed: [7] | [12]
inactive: all other assays above

CCCCCCCCO
active: [10]
not listed: [7]
inactive: all other assays above

CCCC(C)=O
inactive: [1] | [3] | [4] | [5] | [8]
active: [9]

CCC(C)O (configuration not stated)
inactive: [2] | [6]

CCCCCCCC(C)=O
not listed: [7] | [10] | [11] | [12]
inactive: all other assays above

O=C(O)CCCCCBr
inactive: [2] | [12] | [10] | [11] | [6]

CC(=O)OC1(C)CCC23CC1C(C)(C)C2CCC3C (configuration not stated)
inactive: [2] | [6]

CC(=O)C1(C)CC2=C(CCCC2(C)C)CC1C (configuration not stated)
inactive: [2] | [6]

CCCCCC(=Cc1ccccc1)C(OC)OC
inactive: [2] | [6]

CCCCOC(=O)C(C)OC(=O)CCC (configuration not stated)
inactive: [1] | [3] | [4] | [5] | [8] | [9]

Cc1ccc(C(C)C)cc1
inactive: [2] | [6]

CCCCCCCCCCOC(C)=O
inactive: [2] | [6]

O=C(O)CCCCCCCCC(=O)O
inactive: [2] | [6]

O=C1Cc2ccccc2O1
not listed: [7] | [10] | [11] | [12]
inactive: all other assays above

CC1CCC(C(C)C)C(=O)C1 (configuration not stated)
inactive: [2] | [6]

c1ccccc1
active: [9]
not listed: [7] | [10] | [11] | [12]
inactive: all other assays above
